# Compounds with a hit are over-represented: about 3% of the library has one in this group of screens.
# Cardio protect = modulators protecting cardiomyocytes from myocardial damage. H9c2 cardiomyocytes, H2O2 injury protection, ATPLite, 2 h. protection from H2O2 cell death, % at 20 µM. 360,000 tested, 0.63% active;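 active means compounds giving at least 50% protection of heart cells from peroxide-induced death in the single-dose screen, raw or plate-pattern-corrected value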;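 further: 0% = DMSO wells with peroxide and 100% = DMSO wells without peroxide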
# Myeloid diff 2 = compounds promoting myeloid differentiation; ER-HoxA9 myeloid progenitors, lysozyme-GFP differentiation, flow cytometry; calls only at 10 µM; 360,000 tested, 1% active;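 active means normalized GFP-positive differentiation at or above the plate's own cutoff, the solvent-only control mean plus 3 SD; inconclusive means no clear call, values can overlap the other calls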;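 further: cells exposed to compound for four days before flow analysis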
# Pemphigus Ab inh = blocks pemphigus antibody binding to human desmoglein-3; DSG3-coupled beads, scFv-anti-DSG3-GFP binding, flow cytometry; stronger effect = lower value; binding (percent of control), % at 10 µM; 310,000 tested, 0.48% active;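 active means binding more than 3 SD below its plate's average and above zero; inconclusive means below that plate limit but binding exactly zero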;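 further: hits lower antibody fragment binding to DSG3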
# Granule exo inh = lytic granule exocytosis inhibition; TALL-104 LAMP-1 surface exposure, flow cytometry; cells stimulated with thapsigargin and PMA; 360,000 tested, 0.66% active; AID 651702; inhibition, % at 10 µM;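 active means inhibition above about 55%, limit read from the data; inconclusive means no clear call, values can overlap the other calls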
# SENP1 inh = inhibitors of human SENP1 SUMO protease catalytic domain; Q9P0U3; recombinant SENP1 catalytic domain, CyPet-SUMO1-YPet FRET cleavage; inhibition, % at 10 µM; 360,000 tested, 0.21% active;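 active means inhibition at least 30% at 10 µM, raw YFP signal under a set limit, fluorescence ratio 0.5 to 1.5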;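 further: 0% = enzyme with DMSO and 100% = no enzyme wells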
#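 Controls: no-enzyme wells low, DMSO-plus-enzyme wells high control. Test system: human recombinant His6-tagged SENP1 catalytic domain enzyme. Reagent: SFCypet-SUMO1-SFYpet FRET protein substrate, 25 nM final. Doses: one dose per compound, 10 µM, 0.5% DMSO. Detection: FRET, CFP and YFP emission. Timing: 50 min reaction at room temperature.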
# HNF4A DNA FP = change in binding of human HNF4 alpha to DNA. P41235. HNF4a-FITC DNA binding, fluorescence polarization, 1 h. activity change, % at 10 µM. 360,000 tested, 0.3% active. AID 1224865; in the data active means activity change above about 30%, passing the limit was not always enough
# Target sequence (P41235 whole entry, looked up): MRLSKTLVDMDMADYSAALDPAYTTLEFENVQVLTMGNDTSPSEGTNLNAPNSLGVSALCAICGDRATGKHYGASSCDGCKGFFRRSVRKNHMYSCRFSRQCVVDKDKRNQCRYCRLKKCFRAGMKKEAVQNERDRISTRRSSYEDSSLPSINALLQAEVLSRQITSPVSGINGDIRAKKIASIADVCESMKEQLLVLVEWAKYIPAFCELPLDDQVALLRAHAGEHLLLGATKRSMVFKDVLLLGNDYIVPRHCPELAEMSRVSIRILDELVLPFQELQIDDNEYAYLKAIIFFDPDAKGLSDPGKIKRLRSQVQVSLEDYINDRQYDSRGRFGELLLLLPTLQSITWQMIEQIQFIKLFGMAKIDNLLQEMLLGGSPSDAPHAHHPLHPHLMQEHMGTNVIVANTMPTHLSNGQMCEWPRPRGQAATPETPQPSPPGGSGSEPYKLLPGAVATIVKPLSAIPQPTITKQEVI
# Starred values were filed as active, the others as inactive; i = inactive; ? = inconclusive; nt = not tested or not shown; + = active, no number.
SMILES,Cardio protect,Myeloid diff 2,Pemphigus Ab inh,Granule exo inh,SENP1 inh,HNF4A DNA FP
CC1CC(NC(=O)c2cnc3n(c2=O)CCS3)CC(C)(C)C1 (centres undefined),6,i,105,-7,2,2
COc1cccc(NC(=O)NC2(C(F)(F)F)Oc3ccccc3O2)c1,75*,i,nt,-1,1,-2
CCOC(=O)c1c(C)[nH]c(O)c1C=Nc1ccc(Cl)cc1,52*,i,nt,4,4,17
Cc1ccc(/C=N/NC(=O)c2cccc(NC(=O)c3ccccc3C)c2)o1,6,+,105,49,0,0
Cc1sc(NC(=O)c2ccco2)c(C(c2cccnc2)N2CCN(CCO)CC2)c1C (centres undefined),4,i,99,9,0,-1
CC(C)NC(=O)C1(C)CSCC(=O)N1Cc1cccc(C(F)(F)F)c1 (centres undefined),nt,i,nt,11,-3,9
CC(=O)c1c(N2CCN(C)CC2)[nH]c(-c2ccccc2)nc1=S,19,+,80,-4,-8,12
CC(=O)Nc1ccc(N/C=C(\C=O)c2nc3ccccc3o2)cc1,-2,i,168,-1,-67,6
COc1ccc(NC(=O)C2(S(=O)(=O)c3ccc(C)cc3)CC2)cc1OC,10,i,104,-9,0,0
CC(=O)Nc1ccc(NS(=O)(=O)c2cc(-c3n[nH]c(=O)c4ccccc34)ccc2C)cc1,56*,i,96,-3,3,2
O=C(COC(=O)C1CCN(c2ccc(C(F)(F)F)cn2)CC1)Nc1ccc(F)cc1[N+](=O)[O-],-10,i,107,-2,-1,-5
Oc1ccc2ccccc2c1/C=N/c1nccs1,5,i,nt,9,-53,-2
CS(=O)(=O)C1=NSC2=NC(=O)/C(=C\c3ccc(OC(=O)c4ccco4)c(Br)c3)C(=N)N21,-2,i,99,1,-30,35*
C/C(=N\NC(=O)c1ccccc1NC(=O)c1ccc(Cl)cc1)c1ccncc1,-24,i,101,-2,1,3
CCCC(=O)OC1CCS(=O)(=O)c2sccc21 (centres undefined),2,i,99,-8,-3,0
Cc1ccc(C#CC[N+]2(C)CCCCC2)cc1,2,?,106,0,5,-1
COc1cc(/C=C/C(=O)Nc2ccc3nc4n(c(=O)c3c2)CCCC4)cc(OC)c1OC,54*,i,100,1,-2,4
CCOC(=O)c1c(-c2ccccc2)csc1NC(=O)/C(C#N)=C/c1ccc(OC)c(OC)c1,6,+,103,-3,-23,19
Cc1cccc2sc(NC(=O)Cn3cccc3)nc12,-8,+,105,1,3,1
Cc1nc(NC(=O)CN2CCN(c3cccc(Cl)c3)CC2)sc1C(=O)N(C)C,-5,i,114,2,2,-1
O=C(CSc1nnnn1-c1cccc(F)c1)Nc1nc2ccccc2s1,-10,i,11*,-3,-1,-1
Cc1ccc(CN2CCSc3ccc(C(=O)NC4CCN(Cc5ccccc5)CC4)cc32)cc1,1,i,104,32,2,4
COc1ccc(C(=O)Nc2ccc(Oc3ncnc4sc(-c5ccccc5)cc34)cc2)cc1OC,0,i,-207*,-6,-5,2
O=C(O)c1cccc(N2C(=O)CSC2c2ccccc2)c1 (centres undefined),-2,i,95,5,0,-3
O=c1[nH]nc(CNc2ccc(O)cc2)c2ccccc12,87*,i,92,3,10,3
SMILES,Cardio protect,Myeloid diff 2,Pemphigus Ab inh,Granule exo inh,SENP1 inh,HNF4A DNA FP
O=C(N/N=C/c1cc(Cl)cc([N+](=O)[O-])c1O)c1ccccc1NS(=O)(=O)c1cccs1,50*,i,91,-4,16,9
CCN(CC)S(=O)(=O)c1ccc(-c2csc(C)n2)cc1,-7,i,107,-5,3,-1
Cn1cc(CCNC(=O)C2CCC(=O)N(CCc3ccc(Cl)cc3)C2)cn1 (centres undefined),1,i,102,0,0,0
COc1cc(CN2CCN(C(=O)CC(C)C)CC2)c([N+](=O)[O-])cc1OC,-3,i,108,6,-1,2
Cc1ccccc1-c1nnc(SCC(=O)Nc2ccc3c(c2)OCCO3)n1N,1,+,99,0,-31,4
Cc1noc(C)c1COc1ccc(C(=O)Nc2nnc(CC(C)C)s2)cc1,-8,i,nt,-6,0,2
Nc1nc2c(c(=O)[nH]1)C(c1cccc3ccccc13)C1=C(N2)c2ccccc2C1=O (centres undefined),-5,i,41*,-2,-25,-3
COc1cccc2cc(C(=O)C3=C(O)C(=O)N(CCN4CCOCC4)C3c3ccc(C)o3)oc12 (centres undefined),6,i,nt,-4,-5,2
O=C(O)CN1C(=O)/C(=C\c2cccc(OC(=O)c3ccco3)c2)SC1=S,0,i,107,18,2,12
Cc1ccc(-c2noc(-c3cc4ccccc4oc3=O)n2)cc1,-10,nt,105,-5,-5,2
COc1cc(/C=C2\CCc3c2nc2ccccc2c3C(=O)O)cc(OC)c1OC,-13,i,98,-1,-33,-48
Nc1c(S(=O)(=O)c2ccccc2)cnc2c(-c3ccc(F)cc3)cnn12,2,i,-18*,-2,3,2
O=C(Nc1cccc(-c2cnc3ccccc3n2)c1)c1cccc(NC(=O)c2ccco2)c1,61*,i,nt,4,3,6
CCc1ccc(-c2cc(C)no2)cc1S(=O)(=O)N1CCN(c2ccc(F)cc2)CC1,-2,+,96,1,2,1
O=C(CCc1ccccc1)N=C1SC2CS(=O)(=O)CC2N1c1ccccc1 (centres undefined),-1,i,105,-1,0,2
COCCNc1nc(NCCOC)c2sc(-c3ccccc3)cc2n1,0,i,nt,-4,-1,-1
COc1ccc(CC(=O)OCC(=O)Nc2cccc(C(C)=O)c2)cc1OC,0,i,103,-10,-1,-1
COc1cccc(C(C(=O)NC2CCCC2)N(C(=O)c2ccco2)c2ccc(NC(C)=O)cc2)c1OC (centres undefined),0,i,97,0,-2,1
COc1cccc(Nc2nc(N)nc(CCl)n2)c1,10,i,102,68*,-2,0
CC(C)CNC(=O)NC1(C(F)(F)F)Oc2ccccc2O1,2,i,nt,-1,1,2
C/C(=N/NC(=O)CNS(=O)(=O)c1ccc(C)cc1)c1cccc([N+](=O)[O-])c1,6,i,88,1,3,1
O=C1C2C3C=CC(CC3)C2C(=O)N1/N=C/c1ccc(O)c(O)c1 (centres undefined),6,i,101,-4,-1,-2
COc1cc(/C=N/NC(=O)c2sc3nc(C)cc(C)c3c2N)ccc1O,53*,i,99,2,-40,-1

# Source: PubChem (several laboratories)
